Reference: ChEMBL document CHEMBL4400554, “Ketamine esters and amides as short-acting anaesthetics: Structure-activity relationships for the side-chain” (Bioorg Med Chem, 2019)

How the values were obtained:
Rattus norvegicus [1] = experiment: Analgesic activity in Sprague-Dawley rat assessed as minimal dose for loss of pedal withdrawal reflex at 20 mg/kg/min followed by dose reduction to 6.7 mg/kg/min dosed via infusion; assay type: functional; conditions: read-out: MED
Outline: (§1)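 Rats (230 to 320g) restrained; drug at 10mg/ml infused via marginal tail vein cannula by syringe driver at 20 mg/kg/min until loss of righting reflex and PWR=1. Rate then cut to 6.7 mg/kg/min and titrated up-and-down for 10 min. PWR scored each minute by 1 s firm digital pressure on forepaw. Three rats per study, ketamine as within-group control, randomised order, ≥4 h between runs.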

Rattus norvegicus [2] = experiment: Short-acting anaesthetic activity in Sprague-Dawley rat assessed as dose causing loss of righting reflex at 20 mg/kg/min followed by dose reduction to 6.7 mg/kg/min dosed via infusion; assay type: functional; outline: as §1
Glutamate NMDA receptor = experiment: Displacement of [3H] MK-801 from NMDA glutamate ion channel in Wistar rat brain membranes (minus cerebellum) after 3 hrs by scintillation counting analysis; assay type: cell membranes
Outline: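 Radioligand binding in Wistar rat brain (minus cerebellum) preparations with MK-801 as ligand.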

Rattus norvegicus [3] = experiment: Short-acting anaesthetic activity in Sprague-Dawley rat assessed as time for return of righting reflex after infusion stopped at 20 mg/kg/min followed by dose reduction to 6.7 mg/kg/min dosed via infusion; assay type: functional
Outline: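 Rats (230 to 320g) given tail-vein infusion of drug at 10mg/ml, 20 mg/kg/min until LORR and PWR=1, then 6.7 mg/kg/min titrated up-and-down to hold dorsal recumbency and PWR=1 to 10 min before stopping. Time from cessation to return of righting reflex recorded. Three rats per study, ketamine as own control, randomised order, ≥4 h recovery.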

[4] = target: Glutamate [NMDA] receptor; experiment: Binding affinity to NMDA receptor (unknown origin); assay type: protein-complex assay, Homo sapiens
Outline: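 Radioligand binding on Wistar rat brain (minus cerebellum) preparations, MK-801 as ligand, in 5 mM Tris-acetate buffer pH 7.4, 3 h at 25°C; IC50 in µM.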

CN(C)C(=O)CCCCNC1(c2ccccc2Cl)CCCCC1=O (stereo not drawn)
minimal effective dose (Rattus norvegicus [1]): > 200 mg/kg
EC (Rattus norvegicus [2]): >200 mg/kg
IC50 (Glutamate NMDA receptor): > 1000 µM

COC(=O)CCCCNC1(c2ccccc2Cl)CCCCC1=O (stereo not drawn)
minimal effective dose (Rattus norvegicus [1]): 44 mg/kg
Time (Rattus norvegicus [3]): 99 s
EC (Rattus norvegicus [2]): 34 mg/kg
IC50 (Glutamate NMDA receptor): 3 µM

CNC(=O)CCCCNC1(c2ccccc2Cl)CCCCC1=O (stereo not drawn)
minimal effective dose (Rattus norvegicus [1]): > 200 mg/kg
Time (Rattus norvegicus [3]): 125 s
EC (Rattus norvegicus [2]): 83 mg/kg
IC50 (Glutamate NMDA receptor): 77 µM

COC(=O)COCCNC1(c2ccccc2Cl)CCCCC1=O (stereo not drawn)
minimal effective dose (Rattus norvegicus [1]): > 200 mg/kg
EC (Rattus norvegicus [2]): >200 mg/kg
IC50 (Glutamate NMDA receptor): 13 µM

CC(C)OC(=O)CCNC1(c2ccccc2Cl)CCCCC1=O (stereo not drawn)
minimal effective dose (Rattus norvegicus [1]): 37 mg/kg
Time (Rattus norvegicus [3]): 83 s
EC (Rattus norvegicus [2]): 33 mg/kg
IC50 (Glutamate NMDA receptor): 134 µM

CC(C)OC(=O)CNC1(c2ccccc2Cl)CCCCC1=O (stereo not drawn)
minimal effective dose (Rattus norvegicus [1]): > 200 mg/kg
EC (Rattus norvegicus [2]): >200 mg/kg
IC50 (Glutamate NMDA receptor): 45 µM

O=C1CCCCC1(NCCCN1CCCCC1)c1ccccc1Cl (stereo not drawn)
minimal effective dose (Rattus norvegicus [1]): 130 mg/kg
Time (Rattus norvegicus [3]): 556 s
EC (Rattus norvegicus [2]): 67 mg/kg
IC50 (Glutamate NMDA receptor): 41 µM

NC(=O)CCNC1(c2ccccc2Cl)CCCCC1=O (stereo not drawn)
minimal effective dose (Rattus norvegicus [1]): > 200 mg/kg
EC (Rattus norvegicus [2]): >200 mg/kg
IC50 (Glutamate NMDA receptor): 500 µM

CCOC(=O)C(C)CCCNC1(c2ccccc2Cl)CCCCC1=O (stereo not drawn)
minimal effective dose (Rattus norvegicus [1]): 55 mg/kg
Time (Rattus norvegicus [3]): 260 s
EC (Rattus norvegicus [2]): 50 mg/kg
IC50 (Glutamate NMDA receptor): 107 µM

CNC1(c2ccccc2Cl)CCCCC1=O (stereo not drawn) [KETAMINE]
minimal effective dose (Rattus norvegicus [1]): 28 mg/kg
Time (Rattus norvegicus [3]): 1075 s
EC (Rattus norvegicus [2]): 23 mg/kg
Ki [4]: 1.9 µM
IC50 (Glutamate NMDA receptor): 0.7 µM

CC(C)NC(=O)CCNC1(c2ccccc2Cl)CCCCC1=O (stereo not drawn)
minimal effective dose (Rattus norvegicus [1]): > 200 mg/kg
Time (Rattus norvegicus [3]): 82 s
EC (Rattus norvegicus [2]): 82 mg/kg
IC50 (Glutamate NMDA receptor): 58 µM

CCOC(=O)CCOCCNC1(c2ccccc2Cl)CCCCC1=O (stereo not drawn)
minimal effective dose (Rattus norvegicus [1]): > 200 mg/kg
EC (Rattus norvegicus [2]): >200 mg/kg
IC50 (Glutamate NMDA receptor): 87 µM

COC(=O)CCCCCCNC1(c2ccccc2Cl)CCCCC1=O (stereo not drawn)
minimal effective dose (Rattus norvegicus [1]): > 200 mg/kg
EC (Rattus norvegicus [2]): >200 mg/kg
IC50 (Glutamate NMDA receptor): 51 µM

CN(C)C(=O)CCNC1(c2ccccc2Cl)CCCCC1=O (stereo not drawn)
minimal effective dose (Rattus norvegicus [1]): 113 mg/kg
Time (Rattus norvegicus [3]): 623 s
EC (Rattus norvegicus [2]): 110 mg/kg
IC50 (Glutamate NMDA receptor): 416 µM

O=C(CCNC1(c2ccccc2Cl)CCCCC1=O)Oc1ccccc1 (stereo not drawn)
minimal effective dose (Rattus norvegicus [1]): > 200 mg/kg
EC (Rattus norvegicus [2]): >200 mg/kg
IC50 (Glutamate NMDA receptor): 73 µM

CNC(=O)CCNC1(c2ccccc2Cl)CCCCC1=O (stereo not drawn)
minimal effective dose (Rattus norvegicus [1]): > 200 mg/kg
Time (Rattus norvegicus [3]): 85 s
EC (Rattus norvegicus [2]): 58 mg/kg
IC50 (Glutamate NMDA receptor): 73 µM

COCCOC(=O)CCCCNC1(c2ccccc2Cl)CCCCC1=O (stereo not drawn)
minimal effective dose (Rattus norvegicus [1]): > 200 mg/kg
EC (Rattus norvegicus [2]): >200 mg/kg
IC50 (Glutamate NMDA receptor): 19 µM

COC(=O)C(C)(C)CCCNC1(c2ccccc2Cl)CCCCC1=O (stereo not drawn)
minimal effective dose (Rattus norvegicus [1]): > 200 mg/kg
Time (Rattus norvegicus [3]): 580 s
EC (Rattus norvegicus [2]): 52 mg/kg
IC50 (Glutamate NMDA receptor): 125 µM

CCS(=O)(=O)CCNC1(c2ccccc2Cl)CCCCC1=O (stereo not drawn)
minimal effective dose (Rattus norvegicus [1]): > 200 mg/kg
EC (Rattus norvegicus [2]): >200 mg/kg
IC50 (Glutamate NMDA receptor): > 1000 µM

COC(=O)CNC1(c2ccccc2Cl)CCCCC1=O (stereo not drawn)
minimal effective dose (Rattus norvegicus [1]): > 200 mg/kg
EC (Rattus norvegicus [2]): >200 mg/kg
IC50 (Glutamate NMDA receptor): 308 µM

COC(=O)CCCCCNC1(c2ccccc2Cl)CCCCC1=O (stereo not drawn)
minimal effective dose (Rattus norvegicus [1]): > 200 mg/kg
EC (Rattus norvegicus [2]): >200 mg/kg
IC50 (Glutamate NMDA receptor): 44 µM

CCNC(=O)CCNC1(c2ccccc2Cl)CCCCC1=O (stereo not drawn)
minimal effective dose (Rattus norvegicus [1]): 139 mg/kg
Time (Rattus norvegicus [3]): 237 s
EC (Rattus norvegicus [2]): 112 mg/kg
IC50 (Glutamate NMDA receptor): 935 µM
